# Reference: ChEMBL document CHEMBL2331294, “Anti-inflammatory diterpenoids from Croton tonkinensis” (J Nat Prod, 2013)
# Tests used:
# [1] = Antiinflammatory activity in FMLP/CB activated human neutrophils assessed as inhibition of elastase release; type: functional, cell-based, Neutrophil
# In short: (§1)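 Neutrophils from healthy donor blood (dextran sedimentation, Ficoll 1.077 g/mL, hypotonic lysis), held in Ca2+-free HBSS pH 7.4 at 4 °C. Cells (6 × 10^5/mL) with MeO-Suc-Ala-Ala-Pro-Val-p-nitroanilide 100 μM, equilibrated 37 °C 2 min, drug or 0.1% DMSO 5 min, then 100 nM FMLP plus 0.5 μg/mL cytochalasin B. A405 monitored continuously; expressed relative to drug-free activated control; n = 3−4.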
# [2] = Antiinflammatory activity in FMLP/CB activated human neutrophils assessed as inhibition of superoxide generation by ferricytochrome c reduction based spectrophotometry; type: functional, cell-based, Neutrophil
# In short: (§2)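 Human donor neutrophils (6 × 10^5 cells/mL) with 0.5 mg/mL ferricytochrome c and 1 mM Ca2+, equilibrated 37 °C 2 min, then drug or 0.1% DMSO vehicle 5 min. Activated with 100 nM FMLP after 1 μg/mL cytochalasin B preincubation, 3 min. A550 followed continuously with stirring. Superoxide from SOD (100 U/mL)-inhibitable difference, ε = 21.1/mM/10 mm; n = 3−4.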
# [3] = Antiinflammatory activity in FMLP/CB activated human neutrophils assessed as inhibition of elastase release at 10 uM; type: functional; details: Neutrophil; in short: as §1
# [4] = Antiinflammatory activity in FMLP/CB activated human neutrophils assessed as inhibition of superoxide generation at 10 uM by ferricytochrome c reduction based spectrophotometry; type: functional; details: Neutrophil; in short: as §2
# [5] = Homo sapiens, Neutrophil, read-out: IC50
Compound,"IC50 [1, 5] [nM]","IC50 [2, 5] [nM]",inhibition at 10 µM [3] [%],also measured
C=C1C(=O)[C@@]23CC[C@@H]4C(C)(C)CCC[C@@]4(C)[C@@H]2CC[C@H]1[C@H]3O,,,3.64,inhibition at 10 µM [4]: 33.6%
C=C1C[C@]23C[C@@H]1CC[C@H]2[C@]1(C)CCC[C@](C)(COC(C)=O)[C@H]1C[C@H]3O,,,,IC50 ([1]; neutrophil): ND(Insoluble); IC50 ([2]; neutrophil): ND(Insoluble)
C=C1C(=O)[C@@]23CC[C@@H]4[C@@](C)(CO)CCC[C@@]4(C)[C@@H]2CC[C@@H]1C3,,,18,inhibition at 10 µM [4]: 29.9%
CC(=O)OC[C@@]1(C)CCC[C@]2(C)[C@@H]1C[C@H](O)[C@@]13C[C@@H](CC[C@@H]21)[C@H](C)C3=O,,,-0.19,inhibition at 10 µM [4]: 40.4%
C=C1C(=O)[C@@]23[C@H](O)C[C@@H]4[C@@](C)(COC(C)=O)CCC[C@@]4(C)[C@@H]2CC[C@@H]1[C@H]3O,,,20.1,inhibition at 10 µM [4]: 19%
C=C1C(=O)[C@@]23[C@@H]4CC5=C(C(=O)CC5(C)C)[C@@](C)(O4)[C@@H]2CC[C@@H]1[C@H]3O [CROTONKINENSIN A],1630,2060,,
C=C1C[C@]23C(=O)C[C@H]4C(C)(C)CCC[C@]4(C)[C@H]2CC[C@H]1[C@@H]3O [CROTONKININ A],,,-9.32,inhibition at 10 µM [4]: 1.65%
CC(=O)O[C@H]1C[C@@H]2C[C@]3(C=C2C=O)CC[C@H]2[C@@](C)(CCC[C@]2(C)C(=O)O)[C@H]13 [CROTONKININ C],,4960,41.8,
CC(=O)OC[C@@]1(C)CCC[C@]2(C)[C@@H]1CC[C@]13C=C(C(=O)O)[C@H](C[C@H](OC(C)=O)[C@H]12)C3 [CROTONKININ D],,2930,20.3,
CC(=O)OC[C@@]1(C)CCC[C@]2(C)[C@@H]1CC[C@@]13C[C@@H](C[C@H](O)[C@H]12)C(C)(O)C3 (stereo partly specified) [CROTONKININ H],,,23.3,inhibition at 10 µM [4]: -10.9%
c1ccc2c(c1)[I+]c1ccccc1-2 [DIPHENYLENEIODONIUM],,930,,

# The next lines start with results.
"IC50 [1, 5] [nM]","IC50 [2, 5] [nM]",Compound,inhibition at 10 µM [3] [%],also measured
2360,1120,C=C1C(=O)[C@@]23[C@H](O)C[C@@H]4C(C)(C)CCC[C@@]4(C)[C@@H]2CC[C@H]1[C@H]3OC(C)=O,,
,3950,C=C1C(=O)[C@]23C[C@@H]1CC[C@H]2[C@]1(C)CCC[C@](C)(CO)[C@H]1C[C@@H]3O,45.8,
5560,3270,C=C1C(=O)[C@@]23CC[C@H]4[C@@](C)(CCC[C@]4(C)C(=O)O)[C@@H]2CC[C@H]1C3,,
2230,1740,C=C1C(=O)[C@]23C[C@@H]1CC[C@H]2[C@]1(C)CCCC(C)(C)[C@H]1C[C@@H]3O,,
2580,4120,C=C1C[C@@]23CC[C@H]4[C@@](C)(CCC[C@]4(C)C(=O)O)[C@@H]2[C@H](OC(C)=O)C[C@H]1C3,,
1650,1330,C=C1C(=O)[C@]23C[C@@H]1C[C@@H](OC(C)=O)[C@H]2[C@]1(C)CCC[C@](C)(COC(C)=O)[C@H]1C[C@@H]3O,,
240,130,C=C1C(=O)[C@@]23CC[C@@H]4[C@@](C)(COC(C)=O)CCC[C@@]4(C)[C@@H]2CC[C@@H]1C3,,
2480,1940,C=C1C(=O)[C@@]23[C@H](O)C[C@@H]4C(C)(C)CC[C@@H](OC(C)=O)[C@@]4(C)[C@@H]2CC[C@@H]1[C@H]3O,,
2640,1550,C=C1C(=O)[C@]23C[C@H]1CC[C@H]2[C@]1(C)CCC[C@](C)(COC(C)=O)[C@H]1C[C@H]3O,,
3220,1960,C=C1C(=O)[C@@]23[C@H](O)C[C@@H]4C(C)(C)CCC[C@@]4(C)[C@@H]2CC[C@@H]1[C@H]3O,,
4380,3200,CC(=O)O[C@@H]1C[C@@H]2C[C@@]3(C=C2C=O)CC[C@H]2[C@](C)(CO)CCC[C@]2(C)[C@@H]13 [CROTONKININ B],,
4660,3110,C=C1C(=O)[C@@]23CC[C@@H]4[C@@](C)(COC(C)=O)CCC[C@@]4(C)[C@@H]2[C@@H](OC(C)=O)C[C@@H]1C3 [CROTONKININ E],,
4440,2880,C=C1C(=O)[C@]23C[C@H]1CC[C@H]2[C@]1(C)CCC[C@](C)(COC(C)=O)[C@H]1C[C@H]3OC(C)=O [CROTONKININ F],,
,4290,COCC1C(=O)[C@]23C[C@H]1CC[C@H]2[C@]1(C)CCC[C@](C)(COC(C)=O)[C@H]1C[C@H]3O (stereo partly specified) [CROTONKININ G],11.1,
,4760,CC(=O)OC[C@@]1(C)CCC[C@]2(C)[C@@H]1CC[C@]13CC(=O)[C@H](C[C@H](OC(C)=O)[C@H]12)C3 [CROTONKININ J],48.8,
